Measurements as given in ChEMBL document CHEMBL2146414, “Lignan derivatives from Krameria lappacea roots inhibit acute inflammation in vivo and pro-inflammatory mediators in vitro” (J Nat Prod, 2011).
Active and inactive are the calls of the source. The calls are words filed in the database; no cut-off is given here.

What was measured:
Prostaglandin E synthase = biological target: T1, Prostaglandin E synthase (Homo sapiens, UniProt O14684); assay: Inhibition of mPGES1 in IL-1beta treated human A549 cell microsomal membrane assessed as inhibition of PGE2 formation incubated for 15 mins before addition of PGH2 by RP-HPLC method; type: microsomes, Microsome
T1 sequence (O14684 whole entry): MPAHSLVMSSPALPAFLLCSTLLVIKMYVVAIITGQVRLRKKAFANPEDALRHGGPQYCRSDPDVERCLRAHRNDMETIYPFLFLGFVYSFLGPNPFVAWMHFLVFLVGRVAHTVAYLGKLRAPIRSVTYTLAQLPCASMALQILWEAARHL

[1] = biological target: T2, Glucocorticoid receptor (Homo sapiens) (UniProt P04150); assay: Activation of GR transfected in HEK293 cells at 10 uM after 18 hrs by firefly luciferase reporter gene-based luminescence assay; type: cell-based
T2 sequence (whole entry): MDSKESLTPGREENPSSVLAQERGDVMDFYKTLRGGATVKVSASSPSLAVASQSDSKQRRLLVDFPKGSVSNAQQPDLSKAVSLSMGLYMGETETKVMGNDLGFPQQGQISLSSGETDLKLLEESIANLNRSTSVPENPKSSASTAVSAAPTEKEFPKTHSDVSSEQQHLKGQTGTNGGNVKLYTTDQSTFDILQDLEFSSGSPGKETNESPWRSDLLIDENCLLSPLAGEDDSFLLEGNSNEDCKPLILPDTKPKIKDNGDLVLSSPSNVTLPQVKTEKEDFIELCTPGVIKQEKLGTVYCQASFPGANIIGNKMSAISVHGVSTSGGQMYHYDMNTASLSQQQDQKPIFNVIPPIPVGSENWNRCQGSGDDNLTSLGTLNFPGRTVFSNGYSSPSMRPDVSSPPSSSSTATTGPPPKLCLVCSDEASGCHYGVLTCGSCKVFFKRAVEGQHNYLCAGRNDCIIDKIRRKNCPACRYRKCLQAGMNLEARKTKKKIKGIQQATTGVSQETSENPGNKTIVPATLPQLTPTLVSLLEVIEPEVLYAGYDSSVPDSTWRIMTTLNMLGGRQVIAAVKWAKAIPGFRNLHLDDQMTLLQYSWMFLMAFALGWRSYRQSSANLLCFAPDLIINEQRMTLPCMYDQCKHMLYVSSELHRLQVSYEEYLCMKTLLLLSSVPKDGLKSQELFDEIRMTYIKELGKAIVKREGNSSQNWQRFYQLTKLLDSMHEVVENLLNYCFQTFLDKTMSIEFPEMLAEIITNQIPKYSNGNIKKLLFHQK

Mus musculus [2] = assay: Antiinflammatory activity in CD1 mouse ear dermatitis model assessed as inhibition of Croton oil-induced ear edema at 0.10 umol administered topically per cm'2 of ear measured after induction of dermatitis relative to untreated control; type: functional
Procedure, shortened: (§1)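 Male CD-1 mice (28–32 g), anesthetized with ketamine 145 mg/kg i.p.; right ear (about 1 cm2) given 80 μg croton oil in 15 μL acetone, with test substance co-applied in acetone; left ear left untreated. Controls received irritant only. 6 mm punches taken from both ears; edema = weight difference treated minus untreated; % inhibition vs controls. ID50 by graphic interpolation of log dose–effect curves; ANOVA with Dunnett's test.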

Mus musculus [3] = assay: Antiinflammatory activity in CD1 mouse ear dermatitis model assessed as inhibition of Croton oil-induced ear edema at 0.30 umol administered topically per cm'2 of ear measured after induction of dermatitis relative to untreated control; type: functional; procedure, shortened: as §1
[4] = biological target: T3, Prostaglandin G/H synthase 1 (Ovis aries, UniProt P05979); assay: Inhibition of ram seminal vesicle COX1 assessed as PGE2 production by enzyme immunoassay
T3 sequence (P05979 whole entry): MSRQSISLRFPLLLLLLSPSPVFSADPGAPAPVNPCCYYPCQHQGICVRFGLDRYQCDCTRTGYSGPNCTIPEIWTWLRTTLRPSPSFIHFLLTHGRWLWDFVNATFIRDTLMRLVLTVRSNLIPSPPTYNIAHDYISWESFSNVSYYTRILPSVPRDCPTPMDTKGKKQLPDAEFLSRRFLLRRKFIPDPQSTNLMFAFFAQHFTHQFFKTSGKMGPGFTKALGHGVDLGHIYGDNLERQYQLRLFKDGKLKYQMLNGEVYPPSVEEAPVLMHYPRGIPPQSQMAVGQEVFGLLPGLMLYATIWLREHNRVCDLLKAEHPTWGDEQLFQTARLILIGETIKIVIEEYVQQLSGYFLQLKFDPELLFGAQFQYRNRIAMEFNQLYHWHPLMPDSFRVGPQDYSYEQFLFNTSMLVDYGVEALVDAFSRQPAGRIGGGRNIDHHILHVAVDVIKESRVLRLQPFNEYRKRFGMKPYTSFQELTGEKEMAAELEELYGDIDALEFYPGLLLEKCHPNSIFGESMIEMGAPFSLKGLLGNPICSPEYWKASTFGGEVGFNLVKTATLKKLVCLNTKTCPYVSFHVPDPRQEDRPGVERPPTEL
Procedure, shortened: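 Purified PGHS-1 from ram seminal vesicles; PGE2 product measured by competitive EIA; samples in ethanol. IC50 from at least three concentrations, duplicates, at least three independent experiments, by nonlinear regression.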

[5] = biological target: T4, Peroxisome proliferator-activated receptor gamma (Homo sapiens) (UniProt P37231); assay: Activation of PPARgamma transfected in HEK293 cells at 10 uM after 18 hrs by firefly luciferase reporter gene-based luminescence assay; type: cell-based
T4 sequence (whole entry): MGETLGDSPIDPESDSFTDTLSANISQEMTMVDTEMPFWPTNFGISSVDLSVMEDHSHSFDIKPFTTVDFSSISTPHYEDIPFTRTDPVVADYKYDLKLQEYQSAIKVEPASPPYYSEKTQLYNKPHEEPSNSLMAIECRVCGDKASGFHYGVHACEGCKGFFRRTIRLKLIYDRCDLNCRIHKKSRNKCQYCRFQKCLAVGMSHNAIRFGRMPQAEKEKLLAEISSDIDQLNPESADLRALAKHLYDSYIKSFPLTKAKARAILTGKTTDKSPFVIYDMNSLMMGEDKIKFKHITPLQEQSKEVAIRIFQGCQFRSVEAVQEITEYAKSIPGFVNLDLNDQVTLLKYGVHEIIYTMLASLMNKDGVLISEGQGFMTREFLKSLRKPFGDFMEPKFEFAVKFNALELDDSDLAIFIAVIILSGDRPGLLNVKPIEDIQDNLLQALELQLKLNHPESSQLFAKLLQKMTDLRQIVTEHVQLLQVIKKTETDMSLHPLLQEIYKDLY

[6] = Inhibition of NFkappaB activity transfected in HEK293 cells pretreated for 1 hr before 6 hrs of LPS challenge by luciferase reporter gene assay; conditions: Homo sapiens
[7] = tested on: Radical scavenging activity; assay: Antioxidant activity assessed as DPPH free radical scavenging activity up to 100 uM after 30 mins by spectrophotometry; type: functional

| SMILES | IC50 (Prostaglandin E synthase) | Activity [1] | inhibition (INH) (Mus musculus [2]) | inhibition (INH) (Mus musculus [3]) | IC50 [4] | Activity [5] | IC50 [6] | Activity [7] |
| --- | --- | --- | --- | --- | --- | --- | --- | --- |
| COc1ccc(-c2cc3cc(CCCO)ccc3o2)c(O)c1 | 42 µM | inactive | 25% | 50% | > 50 µM | inactive | 5.9 µM |  |
| C/C=C/c1ccc2c(c1)[C@@H](C)[C@H](c1ccc(O)cc1)O2 | 19.5 µM | inactive | 25% | 45% | > 50 µM | inactive | > 20 µM | inactive |
| C[C@@H]1[C@H](C)[C@@H](c2ccc(O)cc2)O[C@@H]1c1ccc(O)cc1 | > 50 µM | inactive | 19% | 39% | > 50 µM | inactive |  | inactive |
| C/C=C/c1ccc2oc(-c3ccc(O)cc3OC)cc2c1 [RATANIAPHENOL III] | 13.5 µM | inactive | 12% | 35% | 2.7 µM | inactive | > 20 µM |  |
| C/C=C/c1ccc2oc(-c3ccc(O)cc3)c(C)c2c1 [RATANIAPHENOL II] | 11 µM | inactive | 13% | 41% | 3 µM | inactive |  | inactive |
| C/C=C/c1ccc2oc(-c3ccc(OC)cc3O)cc2c1 [RATANIAPHENOL I] | 13 µM | inactive | 9% | 33% | > 50 µM | inactive | 14.7 µM |  |
| C/C=C/c1ccc2c(c1)[C@H](CO)[C@@H](c1ccc(O)cc1)O2 | 39.5 µM | inactive | 17% | 36% | > 50 µM | inactive |  | inactive |
| C/C=C/c1ccc2oc(-c3ccc(O)cc3)cc2c1 | 5.3 µM | inactive | 14% | 35% | 18.3 µM | inactive | 1.4 µM | inactive |
| C/C=C/c1ccc2oc(-c3ccc(O)cc3O)cc2c1 | 7.4 µM | inactive | 15% | 29% | 3.8 µM | inactive |  |  |
| COc1cc(O)ccc1-c1cc2cc(CCCO)ccc2o1 | > 50 µM | inactive | 13% | 32% | > 50 µM | inactive |  |  |
| C[C@@H]1[C@H](C)[C@@H](c2ccc(O)cc2)O[C@H]1c1ccc(O)cc1 | > 50 µM | inactive | 14% | 52% | > 50 µM | inactive | > 20 µM | inactive |
